Assay results reported in ChEMBL document CHEMBL4196105, “Discovery of β-Arrestin Biased Ligands of 5-HT7R” (J Med Chem, 2018).
pEC50, pIC50, pKi: −log10 of the molar value. Active and inactive are the calls of the source. No cut-off for these calls is given here.

Assays:
[1] = molecular target: 5-hydroxytryptamine receptor 1B (Homo sapiens, UniProt P28222); assay: Displacement of [3H]LSD from human 5-HT1B receptor expressed in HEK cell membranes after 1.5 hrs by microbeta scintillation counting method
Summary of the method: (§1)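 Radioligand binding performed by the NIMH Psychoactive Drug Screening Program. Crude membranes from cells expressing recombinant receptor, with [3H]LSD, in 50 mM Tris-HCl, 10 mM MgCl2, 1 mM EDTA, pH 7.4. Eleven test concentrations. Incubated 1.5 h at room temperature, protected from light. Filtered onto PEI-soaked GF/B filters, then scintillation counting. IC50 converted to Ki; at least three experiments in triplicate.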

[2] = molecular target: 5-hydroxytryptamine receptor 1D (Homo sapiens, UniProt P28221); assay: Displacement of [3H]LSD from human 5-HT1D receptor expressed in HEK cell membranes after 1.5 hrs by microbeta scintillation counting method; summary of the method: as §1
[3] = molecular target: 5-hydroxytryptamine receptor 2A (Homo sapiens, UniProt P28223); assay: Displacement of [3H]LSD from human 5-HT2A receptor expressed in HEK cell membranes after 1.5 hrs by microbeta scintillation counting method; summary of the method: as §1
[4] = molecular target: 5-hydroxytryptamine receptor 2B (Homo sapiens, UniProt P41595); assay: Displacement of [3H]LSD from human 5-HT2B receptor expressed in HEK cell membranes after 1.5 hrs by microbeta scintillation counting method
[5] = molecular target: T1, 5-hydroxytryptamine receptor 2C (Homo sapiens, UniProt P28335); assay: Displacement of [3H]LSD from human 5-HT2C receptor expressed in HEK cell membranes after 1.5 hrs by microbeta scintillation counting method; summary of the method: as §1
T1 sequence (P28335 whole entry): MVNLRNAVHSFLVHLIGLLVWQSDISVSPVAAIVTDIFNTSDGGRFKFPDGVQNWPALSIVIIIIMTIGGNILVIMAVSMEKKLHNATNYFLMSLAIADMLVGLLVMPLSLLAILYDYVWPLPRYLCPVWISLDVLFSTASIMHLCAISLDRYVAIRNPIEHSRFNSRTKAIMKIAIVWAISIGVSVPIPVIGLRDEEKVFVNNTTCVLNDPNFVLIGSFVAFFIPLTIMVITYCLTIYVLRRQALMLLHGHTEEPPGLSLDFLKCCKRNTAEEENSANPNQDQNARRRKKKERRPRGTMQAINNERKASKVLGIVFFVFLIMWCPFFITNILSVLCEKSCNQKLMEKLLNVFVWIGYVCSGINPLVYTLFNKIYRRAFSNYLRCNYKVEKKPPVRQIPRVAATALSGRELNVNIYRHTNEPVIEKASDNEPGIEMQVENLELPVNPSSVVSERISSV

[6] = molecular target: 5-hydroxytryptamine receptor 5A (Homo sapiens, UniProt P47898); assay: Displacement of [3H]LSD from human 5-HT5A receptor expressed in HEK cell membranes after 1.5 hrs by microbeta scintillation counting method; summary of the method: as §1
[7] = molecular target: 5-hydroxytryptamine receptor 6 (Homo sapiens, UniProt P50406); assay: Displacement of [3H]LSD from human 5-HT6 receptor expressed in HEK cell membranes after 1.5 hrs by microbeta scintillation counting method; summary of the method: as §1
[8] = species: Homo sapiens; assay: Selectivity index, ratio of Ki for human 5-HT1D receptor to Ki for human 5-HT7 receptor
Summary of the method: (§2)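 Selectivity index taken as Ki at the other 5-HT receptor subtype divided by Ki at 5-HT7R, each from [3H]LSD membrane binding run by the NIMH PDSP. Ki values are means of at least three experiments in triplicate.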

[9] = species: Homo sapiens; assay: Selectivity index, ratio of Ki for human 5-HT1E receptor to Ki for human 5-HT7 receptor; summary of the method: as §2
[10] = species: Homo sapiens; assay: Selectivity index, ratio of Ki for human 5-HT2A receptor to Ki for human 5-HT7 receptor; summary of the method: as §2
[11] = species: Homo sapiens; assay: Selectivity index, ratio of Ki for human 5-HT2B receptor to Ki for human 5-HT7 receptor; summary of the method: as §2
[12] = species: Homo sapiens; assay: Selectivity index, ratio of Ki for human 5-HT2C receptor to Ki for human 5-HT7 receptor; summary of the method: as §2
[13] = species: Homo sapiens; assay: Selectivity index, ratio of Ki for human 5-HT6 receptor to Ki for human 5-HT7 receptor; summary of the method: as §2
[14] = molecular target: T2, 5-hydroxytryptamine receptor 7 (Homo sapiens, UniProt P34969); assay: Inverse agonist activity at human 5-HT7 receptor expressed in HEK293 cells assessed as decrease in Gs protein-mediated cAMP accumulation by luminescence-based assay; type: functional, cell-based
Summary of the method: (§3)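 HEK293 cells transiently transfected by calcium phosphate with human 5-HT7R and GloSensor-22F cAMP biosensor. After 5-6 h recovery, loaded with GloSensor reagent in HBSS/20 mM HEPES, pH 7.4. Test compounds at 0.01 nM-100 μM final; antagonist mode uses 5-HT stimulation. Luminescence read. Data normalised to 5-HT or SB269970 (100%) and vehicle (0%). Three experiments, at least triplicate.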

[15] = molecular target: T2, 5-hydroxytryptamine receptor 7; assay: Antagonist activity at human 5-HT7 receptor expressed in HEK293 cells assessed as inhibition of Gs protein-mediated cAMP accumulation by luminescence-based assay relative to SB269970; type: functional, cell-based; summary of the method: as §3
[16] = molecular target: T2, 5-hydroxytryptamine receptor 7; assay: Agonist activity at tTA containing TCS cleavage site-fused 5-HT7 receptor (unknown origin) expressed in tTA-dependent luciferase reporter/TEV-fused beta-arrestin2 expressing HTLA cells assessed as induction of beta-arrestin2 recruitment after 22 hrs by Tango assay relative to 5-HT; type: functional, cell-based
Summary of the method: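 HTLA cells (HEK293 stably expressing tTA-dependent luciferase reporter and β-arrestin2-TEV) transiently transfected with 5-HT7R-TCS-tTA. Plated in 1% dialysed FBS medium for 6 h, then given test compounds at 0.01 nM-100 μM final, about 22 h. Antagonist mode adds 1 μM 5-HT. BrightGlo luminescence read. Normalised to 5-HT (100%) and vehicle (0%). Three experiments, at least triplicate.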

[17] = molecular target: T2, 5-hydroxytryptamine receptor 7; assay: Antagonist activity at tTA containing TCS cleavage site-fused 5-HT7 receptor (unknown origin) expressed in tTA-dependent luciferase reporter/TEV-fused beta-arrestin2 expressing HTLA cells assessed as inhibition of 5-HT-induced beta-arrestin2 recruitment after 22 hrs by Tango assay; type: functional, cell-based
[18] = molecular target: T2, 5-hydroxytryptamine receptor 7
[19] = molecular target: T2, 5-hydroxytryptamine receptor 7; remark: listed apart in the source

Chain of 5-hydroxytryptamine receptor 1D (P28221 whole entry): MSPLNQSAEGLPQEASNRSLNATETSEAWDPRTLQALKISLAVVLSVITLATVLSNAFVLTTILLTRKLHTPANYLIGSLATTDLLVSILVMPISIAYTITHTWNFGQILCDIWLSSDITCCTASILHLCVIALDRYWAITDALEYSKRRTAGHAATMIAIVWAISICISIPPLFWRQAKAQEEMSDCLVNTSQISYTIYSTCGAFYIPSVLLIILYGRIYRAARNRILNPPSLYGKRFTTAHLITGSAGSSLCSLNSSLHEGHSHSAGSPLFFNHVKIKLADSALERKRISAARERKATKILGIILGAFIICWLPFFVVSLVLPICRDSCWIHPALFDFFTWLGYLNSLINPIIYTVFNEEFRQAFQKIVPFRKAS
Chain of 5-hydroxytryptamine receptor 2B (P41595 whole entry): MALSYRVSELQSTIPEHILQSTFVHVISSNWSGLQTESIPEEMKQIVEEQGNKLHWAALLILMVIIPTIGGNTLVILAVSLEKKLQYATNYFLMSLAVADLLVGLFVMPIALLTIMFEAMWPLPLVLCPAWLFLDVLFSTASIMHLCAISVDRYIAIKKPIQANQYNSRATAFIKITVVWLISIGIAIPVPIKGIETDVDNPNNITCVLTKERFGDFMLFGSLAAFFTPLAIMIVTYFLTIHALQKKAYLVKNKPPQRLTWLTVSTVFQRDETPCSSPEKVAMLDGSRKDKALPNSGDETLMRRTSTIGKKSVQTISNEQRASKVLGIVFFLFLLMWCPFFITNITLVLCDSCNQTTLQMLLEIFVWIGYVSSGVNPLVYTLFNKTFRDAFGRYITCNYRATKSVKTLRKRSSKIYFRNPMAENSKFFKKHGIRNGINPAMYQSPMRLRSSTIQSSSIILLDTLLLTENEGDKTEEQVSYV
T2 sequence (P34969 whole entry): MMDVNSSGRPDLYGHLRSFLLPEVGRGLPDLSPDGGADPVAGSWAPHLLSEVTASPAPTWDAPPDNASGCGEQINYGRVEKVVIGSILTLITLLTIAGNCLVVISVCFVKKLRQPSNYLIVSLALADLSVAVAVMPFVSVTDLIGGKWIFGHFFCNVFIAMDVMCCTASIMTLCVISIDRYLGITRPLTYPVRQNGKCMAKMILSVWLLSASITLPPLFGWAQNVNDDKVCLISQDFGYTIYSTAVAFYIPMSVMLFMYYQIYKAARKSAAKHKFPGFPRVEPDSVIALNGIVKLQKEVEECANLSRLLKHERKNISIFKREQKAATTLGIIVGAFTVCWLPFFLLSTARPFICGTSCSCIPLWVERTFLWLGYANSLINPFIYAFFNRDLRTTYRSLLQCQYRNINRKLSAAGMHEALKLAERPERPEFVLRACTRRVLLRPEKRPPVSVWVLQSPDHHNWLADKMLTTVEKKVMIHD
Chain of 5-hydroxytryptamine receptor 2A (P28223 whole entry): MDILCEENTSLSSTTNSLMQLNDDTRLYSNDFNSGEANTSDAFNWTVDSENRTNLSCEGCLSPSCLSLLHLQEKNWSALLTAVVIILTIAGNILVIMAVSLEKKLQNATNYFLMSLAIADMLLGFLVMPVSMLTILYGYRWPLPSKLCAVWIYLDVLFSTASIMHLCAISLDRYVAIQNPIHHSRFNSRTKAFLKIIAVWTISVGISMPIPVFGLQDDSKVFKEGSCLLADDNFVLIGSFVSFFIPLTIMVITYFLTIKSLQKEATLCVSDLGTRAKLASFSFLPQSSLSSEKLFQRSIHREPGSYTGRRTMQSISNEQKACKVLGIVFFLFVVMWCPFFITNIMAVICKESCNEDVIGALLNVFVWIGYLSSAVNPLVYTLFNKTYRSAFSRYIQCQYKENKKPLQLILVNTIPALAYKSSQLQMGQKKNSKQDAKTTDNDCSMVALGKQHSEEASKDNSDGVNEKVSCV
Chain of 5-hydroxytryptamine receptor 5A (P47898 whole entry): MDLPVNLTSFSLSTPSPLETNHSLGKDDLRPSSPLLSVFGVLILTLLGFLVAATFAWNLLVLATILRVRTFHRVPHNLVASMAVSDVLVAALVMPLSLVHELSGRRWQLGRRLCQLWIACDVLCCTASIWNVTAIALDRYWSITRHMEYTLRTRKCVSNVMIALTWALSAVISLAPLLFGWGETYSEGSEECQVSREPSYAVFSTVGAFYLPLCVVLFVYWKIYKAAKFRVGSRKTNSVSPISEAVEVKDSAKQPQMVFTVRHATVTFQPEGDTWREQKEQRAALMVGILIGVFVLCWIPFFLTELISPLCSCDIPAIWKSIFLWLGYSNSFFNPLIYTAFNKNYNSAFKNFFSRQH
Chain of 5-hydroxytryptamine receptor 6 (P50406 whole entry): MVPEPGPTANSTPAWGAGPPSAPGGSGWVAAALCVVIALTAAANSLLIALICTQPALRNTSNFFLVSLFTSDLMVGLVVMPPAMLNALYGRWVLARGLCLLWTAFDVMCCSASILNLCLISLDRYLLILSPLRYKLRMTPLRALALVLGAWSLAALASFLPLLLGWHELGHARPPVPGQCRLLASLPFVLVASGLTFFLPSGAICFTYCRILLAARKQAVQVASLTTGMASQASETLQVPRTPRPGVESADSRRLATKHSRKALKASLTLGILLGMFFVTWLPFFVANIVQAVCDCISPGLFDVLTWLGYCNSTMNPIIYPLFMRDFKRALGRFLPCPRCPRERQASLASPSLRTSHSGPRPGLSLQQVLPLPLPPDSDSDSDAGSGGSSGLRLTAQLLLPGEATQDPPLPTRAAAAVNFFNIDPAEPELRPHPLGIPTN
Chain of 5-hydroxytryptamine receptor 1B (P28222 whole entry): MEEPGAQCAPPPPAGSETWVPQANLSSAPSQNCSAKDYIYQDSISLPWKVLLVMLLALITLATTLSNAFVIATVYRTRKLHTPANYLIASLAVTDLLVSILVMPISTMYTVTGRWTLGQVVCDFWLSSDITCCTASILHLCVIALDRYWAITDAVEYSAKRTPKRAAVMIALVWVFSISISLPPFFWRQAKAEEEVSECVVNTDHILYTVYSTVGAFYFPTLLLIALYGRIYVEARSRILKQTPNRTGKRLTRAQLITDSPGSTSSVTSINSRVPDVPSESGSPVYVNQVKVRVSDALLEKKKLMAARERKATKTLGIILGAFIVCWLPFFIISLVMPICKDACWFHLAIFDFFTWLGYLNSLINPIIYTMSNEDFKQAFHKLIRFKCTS

## Cc1ccc(-c2noc3c2CCNCC3)cc1
[1]
  pKi: < 5.00
[2]
  pKi: 6.83
[3]
  pKi: 6.86
[4]
  pKi: 6.82
[5]
  pKi: 7.70
[6]
  pKi: 5.95
[7]
  pKi: 6.31
[8]
  Ratio Ki: 9.2
[9]
  Ratio Ki: 112
[10]
  Ratio Ki: 8.6
[11]
  Ratio Ki: 9.4
[12]
  Ratio Ki: 1.3
[13]
  Ratio Ki: 30.8
[14]
  Activity: Active
[15]
  Imax: 95.8%
[16]
  Emax: 40.3%
[17]
  inhibition: inactive
[18]
  pIC50: 6.07
[19]
  pEC50: 7.39

## Clc1ccc(-c2n[nH]c3c2CCNCC3)cc1
[1]
  pKi: < 5.00
[2]
  pKi: 5.68
[3]
  pKi: 6.73
[4]
  pKi: 7.00
[5]
  pKi: 6.10
[6]
  pKi: < 5.00
[7]
  pKi: 6.61
[8]
  Ratio Ki: 70.5
[9]
  Ratio Ki: 45.5
[10]
  Ratio Ki: 6.2
[11]
  Ratio Ki: 3.3
[12]
  Ratio Ki: 26.6
[13]
  Ratio Ki: 8.3
[14]
  Activity: Active
[15]
  Imax: 94.8%
[16]
  Emax: 62.8%
[17]
  inhibition: inactive
[18]
  pIC50: 5.11
[19]
  pEC50: 6.79

## Fc1ccc(-c2n[nH]c3c2CCNCC3)cc1
[1]
  pKi: < 5.00
[2]
  pKi: 6.20
[3]
  pKi: 6.76
[4]
  pKi: 7.01
[5]
  pKi: 6.70
[6]
  pKi: < 5.00
[7]
  pKi: 6.38
[8]
  Ratio Ki: 6.1
[9]
  Ratio Ki: 7.6
[10]
  Ratio Ki: 1.7
[11]
  Ratio Ki: 0.9
[12]
  Ratio Ki: 1.9
[13]
  Ratio Ki: 4
[14]
  Activity: Active
[15]
  Imax: 98.4%
[16]
  Emax: 53.9%
[17]
  inhibition: inactive
[18]
  pIC50: 5.16
[19]
  pEC50: 6.73
